High-throughput results: PubChem BioAssay, Sanford-Burnham Center for Chemical Genomics
CXCR6 block: blocks human CXCR6 beta-arrestin recruitment; 360,000 compounds, 0.36% hits; inhibition, % at 20 µM; O00574; CHO-K1 PathHunter CXCR6 beta-arrestin, luminescence; in the data active = inhibition above about 34%, passing the limit was not always enough;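 also: antagonist mode with CXCL16 agonist at 10 nM final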
CCR6 antagonist: blocks CCL20-driven beta-arrestin recruitment at human CCR6; CHO-K1 CCR6 PathHunter beta-arrestin, luminescence, CCL20-stimulated; inhibition, % at 20 µM; P51684; 340,000 compounds, 0.49% hits;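 active = compounds whose inhibition of the agonist-driven luminescence signal at 20 µM reaches about 50%, limit read from the data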;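 also: cells stimulated with CCL20 at 14 nM final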
APJ antag: blocks the human apelin receptor APJ. P35414. CHO-K1 APJ beta-arrestin complementation, luminescence. inhibition, % at 20 µM. 330,000 compounds, 0.32% hits. AID 2521;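 active = inhibition above about 40% at 20 µM, limit read from the data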;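 also: cells challenged with 10 nM apelin-13 agonist together with compound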
Target sequence (P35414 whole entry, looked up): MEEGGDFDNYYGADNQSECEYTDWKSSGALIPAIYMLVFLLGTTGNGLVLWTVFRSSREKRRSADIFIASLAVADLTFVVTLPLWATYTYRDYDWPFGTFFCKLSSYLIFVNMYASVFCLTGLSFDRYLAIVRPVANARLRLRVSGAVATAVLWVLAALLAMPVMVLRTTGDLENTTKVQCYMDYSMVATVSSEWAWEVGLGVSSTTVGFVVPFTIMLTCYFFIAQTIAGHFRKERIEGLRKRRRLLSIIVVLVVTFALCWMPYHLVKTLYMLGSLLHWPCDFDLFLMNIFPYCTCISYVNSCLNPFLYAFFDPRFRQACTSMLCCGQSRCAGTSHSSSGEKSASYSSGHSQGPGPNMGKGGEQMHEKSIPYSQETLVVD
APJ agonist: activates the human apelin receptor APJ; P35414; CHO-K1 APJ PathHunter beta-arrestin, luminescence; 0% DMSO wells, 100% apelin; activation, % at 20 µM; 330,000 compounds, 0.11% hits;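 active = activation more than six SD over the plate average, tested at 20 µM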
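Test system – PathHunter CHO-K1 APJ (AGTRL-1) beta-arrestin reporter cells · Input – 1000 cells/well · Compound – single test compound dose, 20 µM final, 1% DMSO · Times – compound stimulation 90 min at 25 °C, detection 60 min · Technique – beta-gal luminescence · Read-out basis – APJ–arrestin association signal · Control set – negative DMSO alone, positive Apelin-13 at 10 nM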
EBI2 block: antagonists of human EBI2 receptor. P32249. EBI2 beta-arrestin recruitment, luminescence, 7a,25-OHC stimulated. inhibition, % at 5 µM. 360,000 compounds, 0.81% hits. AID 651636; in the data active = inhibition above about 38%;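 also: enzyme fragment complementation signal reports receptor beta-arrestin coupling in cells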
iPSC survival up: hiPSC single-cell survival enhancement. 360,000 compounds, 0.044% hits. ATPlite luminescence; 100% = ROCK inhibitor wells, 0% = DMSO. survival enhancement, % at 20 µM; in the data active = survival enhancement above about 18%;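 also: cells exposed to compounds for 16 hours before the ATP read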
EBI2 antag conf: EBI2 (human) antagonism, single concentration confirmation; shares compounds with EBI2 block; EBI2 beta-arrestin luminescence, 7a,25-OHC antagonism; inhibition, % at 5 µM; 2,400 compounds, 29% hits; AID 651997;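 active = inhibition of at least 50%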
EBI2 ag: activates EBI2, counter-screen for EBI2 antagonists; activation, % at 5 µM; EBI2-expressing cells, agonist mode, luminescence, 60 min; 0% vehicle, 100% 7α,25-dihydroxycholesterol control; shares compounds with EBI2 block; 2,400 tested, under 10 active;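 active = activation of at least 50%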
bGal counter: beta-galactosidase inhibition counter-screen | shares compounds with EBI2 block | purified beta-galactosidase, luminescent Galacton Star, 15 min | inhibition, % at 5 µM | 2,400 compounds, 1% hits | AID 652176;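 active = replicate-average signal at least 3 plate SD below neutral wells, shown as high inhibition, flagging enzyme-inhibiting false positives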;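 also: higher means stronger loss of beta-gal luminescence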
A number is an active result; 0 = inactive; - = not tested or not shown. Sampled rows, rich in hits. Any-hit rate of the full collection: about 1.5%.

SMILES	CXCR6 block	CCR6 antagonist	APJ antag	APJ agonist	EBI2 block	iPSC survival up	EBI2 antag conf	EBI2 ag	bGal counter
Cc1ccc(-n2nc(C)c(C(=O)Nc3cccc(C(=O)NC4CC4)c3)n2)c(C)c1	0	0	0	0	0	0	-	-	-
CN(c1ccccc1)S(=O)(=O)c1ccc(NC(=O)c2ccccc2)cc1	0	0	0	0	0	0	-	-	-
CC(=O)c1ccc(N2CCN(C(=O)c3ccc4[nH]c(C)c(C)c4c3)CC2)cc1	0	0	0	0	0	0	-	-	-
CN(Cc1ccccc1)C(=O)COc1cc(Cl)ccc1Cl	0	0	0	0	0	0	-	-	-
CC(C)N(C)c1ncnc2c1ncn2[C@H]1CN(Cc2ccncc2)C[C@@H](CO)O1	0	-	-	-	0	0	-	-	-
Cc1ccc(CNC(=O)C2CCC(CNc3c(N4CCC(C)CC4)c(=O)c3=O)CC2)cc1 (stereo not drawn)	0	0	0	0	84	0	57	0	0
O=C(c1cc(-c2ccc(F)cc2)no1)N1CCN(Cc2ccc3c(c2)OCO3)CC1	0	0	0	0	76	0	0	0	0
O=C(c1cc2ccccc2o1)N1CCN(c2ncccn2)CC1	0	0	0	0	59	0	0	0	0
CCc1cc2c(=O)n(CCCOC)c(SCC(=O)Nc3oc(C)c4c(C)n[nH]c(=O)c34)nc2s1	0	0	0	0	0	0	-	-	-
CCN1C(=O)c2ccc(C(=O)Nc3ccc4c(c3)OCO4)cc2C1=O	0	0	0	0	49	0	0	0	0
COc1cc2nc(CN3CCN(S(=O)(=O)c4ccccc4)CC3)[nH]c(=O)c2cc1OC	0	0	0	0	47	0	0	0	0
COc1ccc2cc(C(=O)N3CCC(Cc4ccccc4)CC3)[nH]c2c1	0	0	0	0	77	0	53	0	0
COc1cc2nc(CN3CCN(S(=O)(=O)c4cc(C)ccc4C)CC3)[nH]c(=O)c2cc1OC	0	0	0	0	60	0	0	0	0
Cc1cccc(S(=O)(=O)c2c(N)n(/N=C/c3ccccc3)c3nc4ccccc4nc23)c1	0	0	0	0	0	0	-	-	-
COC(=O)c1cccc(NC(=O)c2ccc3c(c2)C(=O)N(CC2CCCO2)C3=O)c1 (stereo not drawn)	0	0	0	0	44	0	0	0	0
COC(=O)c1ccc(C2C(Oc3ccc(OC)cc3)C(=O)N2CCc2ccc(OC)c(OC)c2)cc1 (stereo not drawn)	0	0	0	0	0	0	-	-	-
CCOC(=O)c1sc2nc(C)nc(NCc3ccc(F)cc3)c2c1C	0	0	0	0	45	0	0	0	0
Cc1nc(SC(C)C(=O)c2c(N)n(C)c(=O)n(C)c2=O)c2c(C)c(C)sc2n1 (stereo not drawn)	0	0	0	0	46.7	0	51.2	0	0
CCCCCCCCN1C(=O)[C@H](CC(=O)N2CCC(c3ccccc3)CC2)C[C@@]2(C(=O)OC)CC(C)(C)CC=C12	-	-	-	-	0	-	-	-	-
COc1cc(OC)cc(C(=O)OCC(=O)c2ccc(S(=O)(=O)N3CCCCC3)cc2)c1	0	0	0	0	0	0	-	-	-
N#Cc1cc2c(nc1SCC(=O)Nc1sc3c(c1C#N)CCC3)CCCC2	0	0	0	0	0	0	-	-	-
CC1CCCN(c2ccc(C(=O)Nc3ccc4c(c3)OCO4)cc2[N+](=O)[O-])C1 (stereo not drawn)	0	0	0	0	46	0	0	0	0
COc1ccccc1N1CCN(C(=O)CCC(=O)Nc2nnc(C(C)C)s2)CC1	0	0	0	0	0	0	-	-	-
COc1ccc(/C=N/Nc2cc(N3CCCC3)nc(N3CCCC3)n2)cc1	0	0	0	0	60	0	0	0	0
